Laboratory results as given in ChEMBL document CHEMBL1765016, “Indolylarylsulfones as HIV-1 non-nucleoside reverse transcriptase inhibitors: new cyclic substituents at indole-2-carboxamide” (J Med Chem, 2011).

Tested on: not listed separately
Assay: Selectivity index, CC50 for human CEM cells to IC50 for HIV1 3B
Assay type: functional, CCRF-CEM
Details: not given
In short: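 Ratio of CC₅₀ (Coulter count, mock-infected CEM) to EC₅₀ (CEM, HIV-1 IIIB, microscopic syncytia scoring at day 4).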

Compound | Selectivity Index
Cc1cc(C)cc(S(=O)(=O)c2c(C(=O)NCCOc3ccccc3)[nH]c3ccc([N+](=O)[O-])cc23)c1 | >17241
Cc1cc(C)cc(S(=O)(=O)c2c(C(=O)NCCc3ccccc3)[nH]c3ccc(Cl)c(F)c23)c1 | 1214
Cc1ccnc2c1NC(=O)c1cccnc1N2C1CC1 [NEVIRAPINE] | >520
Cc1cc(C)cc(S(=O)(=O)c2c(C(=O)NCCc3ccccc3)[nH]c3ccc(Br)cc23)c1 | 29214
Cc1cc(C)cc(S(=O)(=O)c2c(C(=O)NCc3ccccc3)[nH]c3ccc(Cl)c(F)c23)c1 | 2586
Cc1cc(C)cc(S(=O)(=O)c2c(C(=O)NCN3CCCC3)[nH]c3ccc([N+](=O)[O-])cc23)c1 | 4800
Cc1cc(C)cc(S(=O)(=O)c2c(C(=O)NCN3CCOCC3)[nH]c3ccc(Cl)c(F)c23)c1 | 15200
Cc1cc(C)cc(S(=O)(=O)c2c(C(=O)NCCN3CCOCC3)[nH]c3ccc(Cl)c(F)c23)c1 | 846
Cc1cc(C)cc(S(=O)(=O)c2c(C(=O)NCCN3CCCC3)[nH]c3ccc(Cl)c(F)c23)c1 | 229
Cc1cc(C)cc(S(=O)(=O)c2c(C(=O)NCN3CCCC3)[nH]c3ccc(Br)cc23)c1 | 7385
Cc1cc(C)cc(S(=O)(=O)c2c(C(=O)NCN3CCCC3)[nH]c3ccc(Cl)c(F)c23)c1 | 2385
Cc1cc(C)cc(S(=O)(=O)c2c(C(=O)NCCn3cccc3)[nH]c3ccc(Br)cc23)c1 | 22813

Tested on: not listed separately
Assay: Cytotoxicity against human CEM cells by coulter counter analysis
Assay type: cell-based
Details: CEM (CCRF-CEM) cells
In short: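 Mock-infected CEM cultures with compound, cell number counted by Coulter counter as percent of untreated control. CC₅₀ (50% reduction in proliferation) was read from plots against concentration. Values are means of two experiments in triplicate.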

Compound | CC50
Cc1cc(C)cc(S(=O)(=O)c2c(C(=O)NCCOc3ccccc3)[nH]c3ccc([N+](=O)[O-])cc23)c1 | > 500 µM
Cc1cc(C)cc(S(=O)(=O)c2c(C(=O)NCCc3ccccc3)[nH]c3ccc(Cl)c(F)c23)c1 | 17 µM
Cc1ccnc2c1NC(=O)c1cccnc1N2C1CC1 [NEVIRAPINE] | > 10000 µM
Cc1cc(C)cc(S(=O)(=O)c2c(C(=O)NCCc3ccccc3)[nH]c3ccc(Br)cc23)c1 | 409 µM
Cc1cc(C)cc(S(=O)(=O)c2c(C(=O)NCc3ccccc3)[nH]c3ccc(Cl)c(F)c23)c1 | 15 µM
Cc1cc(C)cc(S(=O)(=O)c2c(C(=O)NCN3CCCC3)[nH]c3ccc([N+](=O)[O-])cc23)c1 | 12 µM
Cc1cc(C)cc(S(=O)(=O)c2c(C(=O)NCN3CCOCC3)[nH]c3ccc(Cl)c(F)c23)c1 | 38 µM
Cc1cc(C)cc(S(=O)(=O)c2c(C(=O)NCCN3CCOCC3)[nH]c3ccc(Cl)c(F)c23)c1 | 11 µM
Cc1cc(C)cc(S(=O)(=O)c2c(C(=O)NCCN3CCCC3)[nH]c3ccc(Cl)c(F)c23)c1 | 6.4 µM
Cc1cc(C)cc(S(=O)(=O)c2c(C(=O)NCN3CCCC3)[nH]c3ccc(Br)cc23)c1 | 9.6 µM
Cc1cc(C)cc(S(=O)(=O)c2c(C(=O)NCN3CCCC3)[nH]c3ccc(Cl)c(F)c23)c1 | 9.3 µM
Cc1cc(C)cc(S(=O)(=O)c2c(C(=O)NCCn3cccc3)[nH]c3ccc(Br)cc23)c1 | 146 µM

Tested on: Human immunodeficiency virus 2
Assay: Antiviral activity against HIV2 isolate ROD infected in human CEM cells assessed as inhibition of virus-induced cytopathicity after 4 days by microscopic analysis
Assay type: functional, organism-based
Details: Human immunodeficiency virus 2, ISOLATE ROD, CCRF-CEM, 96 h
In short: (§1)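 CEM cells (~3 × 10⁵ cells/mL) infected with ~100 CCID₅₀ virus per mL, seeded into wells with compound dilutions. Syncytia (giant cell) formation scored microscopically after 4 days at 37 °C. EC₅₀ is the concentration protecting cells by 50%. Values are means of two experiments in triplicate.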

Compound | EC50
Cc1cc(C)cc(S(=O)(=O)c2c(C(=O)NCCOc3ccccc3)[nH]c3ccc([N+](=O)[O-])cc23)c1 | > 2 µM
Cc1cc(C)cc(S(=O)(=O)c2c(C(=O)NCCc3ccccc3)[nH]c3ccc(Cl)c(F)c23)c1 | > 10 µM
Cc1ccnc2c1NC(=O)c1cccnc1N2C1CC1 [NEVIRAPINE] | > 10 µM
Cc1cc(C)cc(S(=O)(=O)c2c(C(=O)NCCc3ccccc3)[nH]c3ccc(Br)cc23)c1 | > 2 µM
Cc1cc(C)cc(S(=O)(=O)c2c(C(=O)NCc3ccccc3)[nH]c3ccc(Cl)c(F)c23)c1 | > 2 µM
Cc1cc(C)cc(S(=O)(=O)c2c(C(=O)NCN3CCCC3)[nH]c3ccc([N+](=O)[O-])cc23)c1 | 7.8 µM
Cc1cc(C)cc(S(=O)(=O)c2c(C(=O)NCN3CCOCC3)[nH]c3ccc(Cl)c(F)c23)c1 | > 10 µM
Cc1cc(C)cc(S(=O)(=O)c2c(C(=O)NCCN3CCOCC3)[nH]c3ccc(Cl)c(F)c23)c1 | > 10 µM
Cc1cc(C)cc(S(=O)(=O)c2c(C(=O)NCCN3CCCC3)[nH]c3ccc(Cl)c(F)c23)c1 | > 2 µM
Cc1cc(C)cc(S(=O)(=O)c2c(C(=O)NCN3CCCC3)[nH]c3ccc(Br)cc23)c1 | > 2 µM
Cc1cc(C)cc(S(=O)(=O)c2c(C(=O)NCN3CCCC3)[nH]c3ccc(Cl)c(F)c23)c1 | > 2 µM
Cc1cc(C)cc(S(=O)(=O)c2c(C(=O)NCCn3cccc3)[nH]c3ccc(Br)cc23)c1 | > 10 µM

Tested on: Human immunodeficiency virus 1
Assay: Antiviral activity against wild type HIV1 3B infected in human CEM cells assessed as inhibition of virus-induced cytopathicity after 4 days by microscopic analysis
Assay type: functional, organism-based
Details: Human immunodeficiency virus 1, 3B, CCRF-CEM, 96 h
In short: as §1

Compound | EC50
Cc1cc(C)cc(S(=O)(=O)c2c(C(=O)NCCOc3ccccc3)[nH]c3ccc([N+](=O)[O-])cc23)c1 | 0.029 µM
Cc1cc(C)cc(S(=O)(=O)c2c(C(=O)NCCc3ccccc3)[nH]c3ccc(Cl)c(F)c23)c1 | 0.014 µM
Cc1ccnc2c1NC(=O)c1cccnc1N2C1CC1 [NEVIRAPINE] | 0.0192 µM
Cc1cc(C)cc(S(=O)(=O)c2c(C(=O)NCCc3ccccc3)[nH]c3ccc(Br)cc23)c1 | 0.014 µM
Cc1cc(C)cc(S(=O)(=O)c2c(C(=O)NCc3ccccc3)[nH]c3ccc(Cl)c(F)c23)c1 | 0.0058 µM
Cc1cc(C)cc(S(=O)(=O)c2c(C(=O)NCN3CCCC3)[nH]c3ccc([N+](=O)[O-])cc23)c1 | 0.0025 µM
Cc1cc(C)cc(S(=O)(=O)c2c(C(=O)NCN3CCOCC3)[nH]c3ccc(Cl)c(F)c23)c1 | 0.0025 µM
Cc1cc(C)cc(S(=O)(=O)c2c(C(=O)NCCN3CCOCC3)[nH]c3ccc(Cl)c(F)c23)c1 | 0.013 µM
Cc1cc(C)cc(S(=O)(=O)c2c(C(=O)NCCN3CCCC3)[nH]c3ccc(Cl)c(F)c23)c1 | 0.028 µM
Cc1cc(C)cc(S(=O)(=O)c2c(C(=O)NCN3CCCC3)[nH]c3ccc(Br)cc23)c1 | 0.0013 µM
Cc1cc(C)cc(S(=O)(=O)c2c(C(=O)NCN3CCCC3)[nH]c3ccc(Cl)c(F)c23)c1 | 0.0039 µM
Cc1cc(C)cc(S(=O)(=O)c2c(C(=O)NCCn3cccc3)[nH]c3ccc(Br)cc23)c1 | 0.0064 µM

Molecular target: Human immunodeficiency virus type 1 reverse transcriptase (Human immunodeficiency virus 1, UniProt Q72547, L100I)
Assay: Inhibition of HIV1 reverse transcriptase L100I mutant expressed in Escherichia coli assessed as incorporation of [3H]dTTP into poly(rA)/oligo(dT) by scintillation counting
Details: not given
In short: (§2)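 The RT was recombinant p66(His)/p51 heterodimer, mutant form, expressed in E. coli. TCA-precipitable radioactivity on GF/C filters was read by scintillation. IC50 is the concentration giving 50% inhibition.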

Compound | IC50
Cc1cc(C)cc(S(=O)(=O)c2c(C(=O)NCCOc3ccccc3)[nH]c3ccc([N+](=O)[O-])cc23)c1 | > 40 µM
Cc1cc(C)cc(S(=O)(=O)c2c(C(=O)NCCc3ccccc3)[nH]c3ccc(Br)cc23)c1 | 0.023 µM
Cc1cc(C)cc(S(=O)(=O)c2c(C(=O)NCc3ccccc3)[nH]c3ccc(Cl)c(F)c23)c1 | 0.04 µM
Cc1cc(C)cc(S(=O)(=O)c2c(C(=O)NCN3CCCC3)[nH]c3ccc([N+](=O)[O-])cc23)c1 | 0.054 µM
Cc1cc(C)cc(S(=O)(=O)c2c(C(=O)NCN3CCOCC3)[nH]c3ccc(Cl)c(F)c23)c1 | 0.241 µM
Cc1cc(C)cc(S(=O)(=O)c2c(C(=O)NCCN3CCOCC3)[nH]c3ccc(Cl)c(F)c23)c1 | 0.747 µM
Cc1cc(C)cc(S(=O)(=O)c2c(C(=O)NCCN3CCCC3)[nH]c3ccc(Cl)c(F)c23)c1 | 1.55 µM
Cc1cc(C)cc(S(=O)(=O)c2c(C(=O)NCN3CCCC3)[nH]c3ccc(Br)cc23)c1 | 0.014 µM

Molecular target: Human immunodeficiency virus type 1 reverse transcriptase (Human immunodeficiency virus 1, UniProt Q72547)
Assay: Inhibition of HIV1 wild type reverse transcriptase expressed in Escherichia coli assessed as incorporation of [3H]dTTP into poly(rA)/oligo(dT) by scintillation counting
Details: not given
In short: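 Template was poly(rA)/oligo(dT) 10:1 (0.3 μM 3′-OH ends) with 10 μM [³H]dTTP, at 37 °C. TCA-precipitable counts were taken on GF/C filters. IC₅₀ is 50% inhibition of RT activity.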

Compound | IC50
Cc1cc(C)cc(S(=O)(=O)c2c(C(=O)NCCOc3ccccc3)[nH]c3ccc([N+](=O)[O-])cc23)c1 | 0.95 µM
Cc1cc(C)cc(S(=O)(=O)c2c(C(=O)NCCc3ccccc3)[nH]c3ccc(Br)cc23)c1 | 0.128 µM
Cc1cc(C)cc(S(=O)(=O)c2c(C(=O)NCc3ccccc3)[nH]c3ccc(Cl)c(F)c23)c1 | 0.04 µM
Cc1cc(C)cc(S(=O)(=O)c2c(C(=O)NCN3CCCC3)[nH]c3ccc([N+](=O)[O-])cc23)c1 | 0.034 µM
Cc1cc(C)cc(S(=O)(=O)c2c(C(=O)NCN3CCOCC3)[nH]c3ccc(Cl)c(F)c23)c1 | 0.08 µM
Cc1cc(C)cc(S(=O)(=O)c2c(C(=O)NCCN3CCOCC3)[nH]c3ccc(Cl)c(F)c23)c1 | 0.711 µM
Cc1cc(C)cc(S(=O)(=O)c2c(C(=O)NCCN3CCCC3)[nH]c3ccc(Cl)c(F)c23)c1 | 0.158 µM
Cc1cc(C)cc(S(=O)(=O)c2c(C(=O)NCN3CCCC3)[nH]c3ccc(Br)cc23)c1 | 0.008 µM

Molecular target: Human immunodeficiency virus type 1 reverse transcriptase (Human immunodeficiency virus 1, UniProt Q72547, Y181I)
Assay: Inhibition of HIV1 reverse transcriptase Y181I mutant expressed in Escherichia coli assessed as incorporation of [3H]dTTP into poly(rA)/oligo(dT) by scintillation counting
Details: not given
In short: as §2

Compound | IC50
Cc1cc(C)cc(S(=O)(=O)c2c(C(=O)NCCOc3ccccc3)[nH]c3ccc([N+](=O)[O-])cc23)c1 | > 40 µM
Cc1cc(C)cc(S(=O)(=O)c2c(C(=O)NCCc3ccccc3)[nH]c3ccc(Br)cc23)c1 | > 40 µM
Cc1cc(C)cc(S(=O)(=O)c2c(C(=O)NCc3ccccc3)[nH]c3ccc(Cl)c(F)c23)c1 | > 40 µM
Cc1cc(C)cc(S(=O)(=O)c2c(C(=O)NCN3CCCC3)[nH]c3ccc([N+](=O)[O-])cc23)c1 | 1.02 µM
Cc1cc(C)cc(S(=O)(=O)c2c(C(=O)NCN3CCOCC3)[nH]c3ccc(Cl)c(F)c23)c1 | 10.2 µM
Cc1cc(C)cc(S(=O)(=O)c2c(C(=O)NCCN3CCOCC3)[nH]c3ccc(Cl)c(F)c23)c1 | > 40 µM
Cc1cc(C)cc(S(=O)(=O)c2c(C(=O)NCCN3CCCC3)[nH]c3ccc(Cl)c(F)c23)c1 | > 40 µM
Cc1cc(C)cc(S(=O)(=O)c2c(C(=O)NCN3CCCC3)[nH]c3ccc(Br)cc23)c1 | 0.418 µM

Molecular target: Human immunodeficiency virus type 1 reverse transcriptase (Human immunodeficiency virus 1, UniProt Q72547, K103N)
Assay: Inhibition of HIV1 reverse transcriptase K103N mutant expressed in Escherichia coli assessed as incorporation of [3H]dTTP into poly(rA)/oligo(dT) by scintillation counting
Details: not given
In short: as §2

Compound | IC50
Cc1cc(C)cc(S(=O)(=O)c2c(C(=O)NCCOc3ccccc3)[nH]c3ccc([N+](=O)[O-])cc23)c1 | > 40 µM
Cc1cc(C)cc(S(=O)(=O)c2c(C(=O)NCCc3ccccc3)[nH]c3ccc(Br)cc23)c1 | 1.68 µM
Cc1cc(C)cc(S(=O)(=O)c2c(C(=O)NCc3ccccc3)[nH]c3ccc(Cl)c(F)c23)c1 | 0.144 µM
Cc1cc(C)cc(S(=O)(=O)c2c(C(=O)NCN3CCCC3)[nH]c3ccc([N+](=O)[O-])cc23)c1 | 0.287 µM
Cc1cc(C)cc(S(=O)(=O)c2c(C(=O)NCN3CCOCC3)[nH]c3ccc(Cl)c(F)c23)c1 | 1.17 µM
Cc1cc(C)cc(S(=O)(=O)c2c(C(=O)NCCN3CCOCC3)[nH]c3ccc(Cl)c(F)c23)c1 | 6.37 µM
Cc1cc(C)cc(S(=O)(=O)c2c(C(=O)NCCN3CCCC3)[nH]c3ccc(Cl)c(F)c23)c1 | 2.41 µM
Cc1cc(C)cc(S(=O)(=O)c2c(C(=O)NCN3CCCC3)[nH]c3ccc(Br)cc23)c1 | 0.067 µM
